Assay results as given in ChEMBL document CHEMBL1123490, “Synthesis and biological activities of oligo(8-bromoadenylates) as analogues of 5'-O-triphosphoadenylyl(2'----5')adenylyl(2'----5')adenosine” (J Med Chem, 1986).

Columns and labels:
[1] = target: T1, 2-5A-dependent ribonuclease (Mus musculus, UniProt Q05921); test: (§1) Compound was tested for activation of RNase L by measuring concentration required for 50% inhibition of protein synthesis in mouse L cell extracts; assay type: cell-based
T1 sequence (Q05921 whole entry): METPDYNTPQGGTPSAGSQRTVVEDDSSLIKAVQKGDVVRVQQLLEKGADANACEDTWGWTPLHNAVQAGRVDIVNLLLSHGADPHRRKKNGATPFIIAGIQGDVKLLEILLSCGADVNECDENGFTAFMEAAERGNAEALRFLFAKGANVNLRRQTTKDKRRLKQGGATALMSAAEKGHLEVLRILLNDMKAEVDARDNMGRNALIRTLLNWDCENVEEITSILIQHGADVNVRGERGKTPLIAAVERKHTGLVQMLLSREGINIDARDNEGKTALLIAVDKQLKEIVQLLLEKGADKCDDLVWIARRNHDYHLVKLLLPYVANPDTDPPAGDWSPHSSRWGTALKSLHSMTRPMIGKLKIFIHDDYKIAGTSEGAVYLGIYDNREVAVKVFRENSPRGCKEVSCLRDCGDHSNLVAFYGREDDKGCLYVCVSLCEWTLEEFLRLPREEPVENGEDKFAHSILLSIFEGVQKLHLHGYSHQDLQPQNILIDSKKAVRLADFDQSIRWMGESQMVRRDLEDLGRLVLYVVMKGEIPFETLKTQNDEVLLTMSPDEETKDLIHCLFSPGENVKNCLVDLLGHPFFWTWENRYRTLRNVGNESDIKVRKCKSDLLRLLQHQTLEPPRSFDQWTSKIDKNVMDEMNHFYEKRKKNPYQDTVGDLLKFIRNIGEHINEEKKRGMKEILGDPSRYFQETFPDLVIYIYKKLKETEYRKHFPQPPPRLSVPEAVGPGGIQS

[2] = organism: Mus musculus; test: Compound measured for the stability in 20% mouse in L cell extracts in the absence of ATP at 0 min; assay type: functional
[3] = organism: Mus musculus; test: Compound measured for the stability in 20% mouse in L cell extracts in the presence of ATP at 40 min; assay type: functional, organism-based
[4] = organism: Mus musculus; test: Compound measured for the stability in 20% mouse in L cell extracts in the presence of ATP at 75 min; assay type: functional, organism-based
[5] = organism: Mus musculus; test: Compound measured for the stability in 20% mouse in L cell extracts in the presence of ATP at 0 min; assay type: functional, organism-based
[6] = organism: Mus musculus; test: Compound measured for the stability in 20% mouse in L cell extracts in the presence of ATP at 120 min; assay type: functional, organism-based
[7] = organism: Mus musculus; test: Compound measured for the stability in 20% mouse in L cell extracts in the presence of ATP at 12 hr; assay type: functional, organism-based
[8] = organism: Mus musculus; test: Compound measured for the stability in 20% mouse in L cell extracts in the presence of ATP at 220 min; assay type: functional, organism-based
[9] = organism: Mus musculus; test: Compound measured for the stability in 20% mouse in L cell extracts in the absence of ATP at 90 min; assay type: functional
[10] = target: T2, 2-5A-dependent ribonuclease (Mus musculus) (UniProt Q05921); test: as §1; assay type: cell-based
T2 sequence (whole entry): T1 sequence (Q05921 whole entry)
Procedure, shortened: (§2)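 Cell-free translation was run in mouse L cell extract programmed with EMCV RNA, with creatine kinase, amino acids and [3H]leucine added. At set times, aliquots were spotted onto filter disks presoaked in 15% trichloroacetic acid to measure incorporation. The value is the concentration giving 50% inhibition of protein synthesis.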

[11] = target: T2, 2-5A-dependent ribonuclease (Mus musculus); test: Binding affinity against 2-5A-dependent RNase L in mouse L cell extract using ppp5'A2p5'A2'p5'A3'[32P]pCp as a radioactive probe; assay type: cell-free
Procedure, shortened: (§3)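 Crude mouse L cell extract served as the RNase L source, with ppp5'A2'p5'A2'p5'A3'[32P]p5'Cp as the radioactive probe, in a competition binding assay on nitrocellulose. The value is the analogue concentration giving 50% displacement of the probe from the endonuclease–nitrocellulose complex.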

[12] = target: T2, 2-5A-dependent ribonuclease (Mus musculus); test: (§4) compound was tested for activation of RNase L by measuring concentration required for 50% inhibition of protein synthesis in mouse L cell extracts; assay type: cell-based; procedure, shortened: as §2
[13] = target: T2, 2-5A-dependent ribonuclease (Mus musculus); test: Binding affinity against 2-5A-dependent RNase L in mouse L cell extracts using ppp5'A2p5'A2'p5'A3'[32P]pCp as a radioactive probe; assay type: cell-free; procedure, shortened: as §3
[14] = target: T1, 2-5A-dependent ribonuclease; test: as §4; assay type: cell-based; procedure, shortened: as §2
[15] = organism: Mus musculus; test: Compound measured for the stability in 20% mouse in L cell extracts in the absence of ATP at 120 min; assay type: functional
[16] = organism: Mus musculus; test: Compound measured for the stability in 20% mouse in L cell extracts in the absence of ATP at 12 hr; assay type: functional
[17] = organism: Mus musculus; test: Compound measured for the stability in 20% mouse in L cell extracts in the absence of ATP at 150 min; assay type: functional
[18] = organism: Mus musculus; test: Compound measured for the stability in 20% mouse in L cell extracts in the absence of ATP at 240 min; assay type: functional
[19] = organism: Mus musculus; test: Compound measured for the stability in 20% mouse in L cell extracts in the absence of ATP at 30 min; assay type: functional
[20] = organism: Mus musculus; test: Compound measured for the stability in 20% mouse in L cell extracts in the presence ot ATP at 40 min.; assay type: functional, organism-based
[21] = organism: Mus musculus; test: Compound measured for the stability in 20% mouse in L cell extracts in the presence ot ATP at 75 min; assay type: functional, organism-based
[22] = organism: Mus musculus; test: Compound measured for the stability in 20% mouse in L cell extracts in the presence ot ATP at 12 hr; assay type: functional, organism-based
[23] = organism: Mus musculus; test: Compound measured for the stability in 20% mouse in L cell extracts in the presence ot ATP at 150 min; assay type: functional
[24] = organism: Mus musculus; test: Compound measured for the stability in 20% mouse in L cell extracts in the absence ot ATP at 12 hr; assay type: functional
[25] = organism: Mus musculus; test: Compound measured for the stability in 20% mouse in L cell extracts in the absence ot ATP at 150 min; assay type: functional
[26] = organism: Mus musculus; test: Compound measured for the stability in 20% mouse in L cell extracts in the absence ot ATP at 240 min; assay type: functional, organism-based
[27] = organism: Mus musculus; test: Compound measured for the stability in 20% mouse in L cell extracts in the absence ot ATP at 40 min.; assay type: functional, organism-based
[28] = organism: Mus musculus; test: Compound measured for the stability in 20% mouse in L cell extracts in the absence ot ATP at 75 min; assay type: functional
[29] = organism: Mus musculus; test: Compound measured for the stability in 20% mouse in L cell extracts in the presence of ATP at 0 min.; assay type: functional, organism-based
[30] = organism: Mus musculus; test: Compound measured for the stability in 20% mouse in L cell extracts in the absence ot ATP at 0 min.; assay type: functional

SMILES: Nc1ncnc2c1ncn2[C@@H]1O[C@H](CO[P@](=O)(O)O[C@@H]2[C@H](O)[C@@H](CO[P@](=O)(O)O[C@@H]3[C@H](O)[C@@H](CO[P@](=O)(O)O[P@@](=O)(O)OP(=O)(O)O)O[C@H]3n3cnc4c(N)ncnc43)O[C@H]2n2cnc3c(N)ncnc32)[C@@H](O)[C@H]1O
- IC50 [1]: 2.3 nM

SMILES: Nc1ncnc2c1nc(Br)n2[C@@H]1O[C@H](COP(=O)(O)O[C@@H]2[C@H](O)[C@@H](COP(=O)(O)O[C@@H]3[C@H](O)[C@@H](COP(=O)(O)OP(=O)(O)OP(=O)(O)O)O[C@H]3n3c(Br)nc4c(N)ncnc43)O[C@H]2n2c(Br)nc3c(N)ncnc32)[C@@H](O)[C@H]1O
- Stability [2]: 48%
- Stability [3]: 54%
- Stability [4]: 46%
- Stability [5]: 71%
- Stability [6]: 36%
- Stability [7]: 0%
- Stability [8]: 16%
- Stability [9]: 3%
- Relative activity [10]: 0.015
- IC50 [1]: 150 nM
- Activity [11]: 8e-09
- Relative ability [11]: 0.088

SMILES: Nc1ncnc2c1nc(Br)n2[C@@H]1O[C@H](COP(=O)(O)O[C@@H]2[C@H](O)[C@@H](COP(=O)(O)O[C@@H]3[C@H](O)[C@@H](COP(=O)(O)O[C@@H]4[C@H](O)[C@@H](COP(=O)(O)O)O[C@H]4n4c(Br)nc5c(N)ncnc54)O[C@H]3n3c(Br)nc4c(N)ncnc43)O[C@H]2n2c(Br)nc3c(N)ncnc32)[C@@H](O)[C@H]1O
- Relative activity [12]: 0.0033
- Activity [13]: 4e-09
- Relative ability [13]: 0.18
- IC50 [14]: 700 nM

SMILES: Nc1ncnc2c1nc(Br)n2[C@@H]1O[C@H](COP(=O)(O)O[C@@H]2[C@H](O)[C@@H](COP(=O)(O)O[C@@H]3[C@H](O)[C@@H](CO)O[C@H]3n3c(Br)nc4c(N)ncnc43)O[C@H]2n2c(Br)nc3c(N)ncnc32)[C@@H](O)[C@H]1O
- Relative activity [12]: < 5e-05
- Activity [13]: 6e-07
- Relative ability [13]: 0.0012
- IC50 [14]: > 50000 nM

SMILES: Nc1ncnc2c1nc(Br)n2[C@H]1O[C@@H](COP(=O)(O)O[C@H]2[C@@H](O)[C@H](COP(=O)(O)O[C@H]3[C@@H](O)[C@H](COP(=O)(O)O[C@H]4[C@@H](O)[C@H](COP(=O)(O)O[C@H]5[C@@H](O)[C@H](COP(=O)(O)O)O[C@@H]5n5c(Br)nc6c(N)ncnc65)O[C@@H]4n4c(Br)nc5c(N)ncnc54)O[C@@H]3n3c(Br)nc4c(N)ncnc43)O[C@@H]2n2c(Br)nc3c(N)ncnc32)[C@H](O)[C@@H]1O
- Relative activity [12]: < 6e-05
- Activity [13]: 3e-09
- Relative ability [13]: 0.23
- IC50 [14]: > 40000 nM

SMILES: Nc1ncnc2c1nc(Br)n2[C@@H]1O[C@H](COP(=O)(O)O[C@@H]2[C@H](O)[C@@H](COP(=O)(O)O[C@@H]3[C@H](O)[C@@H](COP(=O)(O)O[C@@H]4[C@H](O)[C@@H](CO)O[C@H]4n4c(Br)nc5c(N)ncnc54)O[C@H]3n3c(Br)nc4c(N)ncnc43)O[C@H]2n2c(Br)nc3c(N)ncnc32)[C@@H](O)[C@H]1O
- Relative activity [12]: < 1e-05
- Activity [13]: 3e-08
- Relative ability [13]: 0.023
- IC50 [14]: > 200000 nM

SMILES: Nc1ncnc2c1nc(Br)n2[C@@H]1O[C@H](COP(=O)(O)O[C@@H]2[C@H](O)[C@@H](COP(=O)(O)O[C@@H]3[C@H](O)[C@@H](COP(=O)(O)OP(=O)(O)O)O[C@H]3n3c(Br)nc4c(N)ncnc43)O[C@H]2n2c(Br)nc3c(N)ncnc32)[C@@H](O)[C@H]1O
- Stability [2]: 100%
- Stability [15]: 67%
- Stability [16]: 0%
- Stability [17]: 55%
- Stability [3]: 87%
- Stability [4]: 71%
- Stability [5]: 100%
- Stability [7]: 47%
- Stability [8]: 70%
- Stability [18]: 0%
- Stability [19]: 80%
- Stability [9]: 70%
- Relative activity [10]: 0.05
- Activity [13]: 3e-09
- Relative ability [13]: 0.23
- IC50 [1]: 46 nM

SMILES: Nc1ncnc2c1nc(Br)n2[C@@H]1O[C@H](COP(=O)(O)O[C@@H]2[C@H](O)[C@@H](COP(=O)(O)O[C@@H]3[C@H](O)[C@@H](COP(=O)(O)O)O[C@H]3n3c(Br)nc4c(N)ncnc43)O[C@H]2n2c(Br)nc3c(N)ncnc32)[C@@H](O)[C@H]1O
- Stability [20]: 99%
- Stability [21]: 89%
- Stability [22]: 53%
- Stability [23]: 84%
- Stability [24]: 22%
- Stability [25]: 77%
- Stability [26]: 76%
- Stability [27]: 88%
- Stability [28]: 82%
- Stability [29]: 100%
- Stability [30]: 100%
- Relative activity [10]: 0.0023
- Activity [13]: 2e-08
- IC50 [1]: 1000 nM
- Relative ability [11]: 0.035

SMILES: Nc1ncnc2c1ncn2[C@@H]1O[C@H](COP(=O)(O)O[C@@H]2[C@H](O)[C@@H](COP(=O)(O)O[C@@H]3[C@H](O)[C@@H](COP(=O)(O)OP(=O)(O)OP(=O)(O)O)O[C@H]3n3cnc4c(N)ncnc43)O[C@H]2n2cnc3c(N)ncnc32)[C@@H](O)[C@H]1O
- Relative activity [10]: 1
